Source: ChEMBL document CHEMBL1125041, “New inhibitors of renin that contain novel phosphostatine Leu-Val replacements” (J Med Chem, 1990)

Assays:
Renin = target: T1, Renin (Homo sapiens, UniProt P00797); experiment: Inhibition of purified human renal renin at pH 6.
T1 sequence (P00797 whole entry): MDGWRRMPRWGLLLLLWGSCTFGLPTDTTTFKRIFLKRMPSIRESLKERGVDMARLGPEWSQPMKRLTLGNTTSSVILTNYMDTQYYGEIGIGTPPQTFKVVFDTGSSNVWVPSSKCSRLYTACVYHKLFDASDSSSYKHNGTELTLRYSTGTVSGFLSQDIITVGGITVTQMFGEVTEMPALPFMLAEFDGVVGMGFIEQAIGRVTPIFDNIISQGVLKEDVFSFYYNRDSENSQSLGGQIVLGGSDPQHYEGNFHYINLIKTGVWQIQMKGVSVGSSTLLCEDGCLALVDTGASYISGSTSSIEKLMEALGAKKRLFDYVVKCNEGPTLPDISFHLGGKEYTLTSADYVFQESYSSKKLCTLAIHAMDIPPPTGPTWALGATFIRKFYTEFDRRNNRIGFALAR
Procedure, shortened: (§1)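 Purified human renal renin enzyme assay at pH 6.0, following a previously described method. IC50 values were determined. Where IC50 exceeded 10^-6 M, no IC50 was determined and percent inhibition was reported at the stated concentration.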

Renin (Homo sapiens) = target: T2, Renin (Homo sapiens) (UniProt P00797); experiment: The compound was tested in vitro for inhibition of purified human renal renin at pH 6 and a concentration of 10e-6 M; procedure, shortened: as §1
T2 sequence (whole entry): T1 sequence (P00797 whole entry)

Pepsin A (Sus scrofa) [1] = target: Pepsin A (Sus scrofa) (UniProt P00791); experiment: In vitro inhibitory activity against porcine pepsin was determined at 10e-5 M
Cathepsin D (Bos taurus) [2] = target: T3, Cathepsin D (Bos taurus) (UniProt P80209); experiment: Tested for inhibition of Cathepsin D from bovine was determined at 10e-5 M
T3 sequence (whole entry): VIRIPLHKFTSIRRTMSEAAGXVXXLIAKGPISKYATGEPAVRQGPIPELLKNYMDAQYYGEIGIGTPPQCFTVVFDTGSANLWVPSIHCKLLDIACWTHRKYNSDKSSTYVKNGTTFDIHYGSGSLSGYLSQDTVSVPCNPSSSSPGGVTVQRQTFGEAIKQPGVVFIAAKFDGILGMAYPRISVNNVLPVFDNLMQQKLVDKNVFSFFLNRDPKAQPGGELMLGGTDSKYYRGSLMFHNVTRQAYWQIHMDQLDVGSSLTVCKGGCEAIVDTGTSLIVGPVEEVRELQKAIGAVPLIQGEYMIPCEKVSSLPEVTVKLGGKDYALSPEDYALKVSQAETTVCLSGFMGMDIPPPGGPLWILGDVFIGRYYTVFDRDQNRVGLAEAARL

Cathepsin D (Bos taurus) [3] = target: T3, Cathepsin D (Bos taurus); experiment: Tested for inhibition of Cathepsin D from bovine at a concentration of 10e-5 M
Pepsin A (Sus scrofa) [4] = target: Pepsin A (Sus scrofa) (UniProt P00791); experiment: Inhibitory activity against Porcine pepsin at a concentration of 10e-5 M

Chain of Pepsin A (Sus scrofa) (P00791 60-385 limits assumed): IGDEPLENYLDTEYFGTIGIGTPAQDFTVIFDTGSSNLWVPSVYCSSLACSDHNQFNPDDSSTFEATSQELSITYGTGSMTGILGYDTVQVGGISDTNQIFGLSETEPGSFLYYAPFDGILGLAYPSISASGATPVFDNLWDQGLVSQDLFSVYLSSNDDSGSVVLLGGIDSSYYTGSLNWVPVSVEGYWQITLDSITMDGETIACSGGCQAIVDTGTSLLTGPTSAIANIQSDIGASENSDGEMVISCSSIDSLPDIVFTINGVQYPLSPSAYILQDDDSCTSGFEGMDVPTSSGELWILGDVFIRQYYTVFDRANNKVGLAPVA

Row | SMILES | IC50 (Renin) [nM] | also measured
1 | CC(C)(C)OC(=O)N[C@@H](Cc1ccccc1)C(=O)N[C@@H](Cc1c[nH]cn1)C(=O)N[C@@H](CC1CCCCC1)[C@@H](O)CP(C)(C)=O (stereo in doubt; 24) | – | inhibition (Renin (Homo sapiens)): 49%
2 | CC(C)(C)OC(=O)N[C@@H](Cc1ccccc1)C(=O)N[C@@H](Cc1c[nH]cn1)C(=O)N[C@@H](CC1CCCCC1)[C@@H](O)CP1(=O)OCCCO1 | 80 | inhibition (Pepsin A (Sus scrofa) [1]): 2%; inhibition (Cathepsin D (Bos taurus) [2]): 0%
3 | COP(=O)(O)C[C@H](O)[C@H](CC1CCCCC1)NC(=O)[C@H](CC(C)C)NC(=O)[C@H](Cc1ccccc1)NC(=O)OC(C)(C)C | 350 | –
4 | CCCCOP(=O)(C[C@H](O)[C@H](CC1CCCCC1)NC(=O)[C@H](Cc1c[nH]cn1)NC(=O)[C@H](Cc1ccccc1)NC(=O)OC(C)(C)C)OCCCC | 400 | –
5 | CC(C)OP(=O)(C[C@H](O)[C@H](CC1CCCCC1)NC(=O)[C@H](Cc1c[nH]cn1)NC(=O)[C@H](Cc1ccccc1)NC(=O)OC(C)(C)C)OC(C)C | 1500 | –
6 | CC(C)(C)OC(=O)N[C@@H](Cc1ccccc1)C(=O)N[C@@H](Cc1c[nH]cn1)C(=O)N[C@@H](CC1CCCCC1)[C@@H](O)CP(C)(C)=O (stereo in doubt; 23) | – | inhibition (Renin (Homo sapiens)): 24%
7 | COP(=O)(C[C@H](O)[C@H](CC1CCCCC1)NC(=O)[C@H](CC(C)C)NC(=O)[C@H](Cc1ccccc1)NC(=O)OC(C)(C)C)OC | 20 | inhibition (Pepsin A (Sus scrofa) [1]): 21%; inhibition (Cathepsin D (Bos taurus) [2]): 86%
8 | CCOP(=O)(C[C@H](O)[C@H](CC1CCCCC1)NC(=O)[C@H](Cc1c[nH]cn1)NC(=O)[C@H](Cc1ccccc1)NC(=O)OC(C)(C)C)OCC | 72 | inhibition (Cathepsin D (Bos taurus) [3]): 0%; inhibition (Pepsin A (Sus scrofa) [4]): 0%
9 | CCOC(=O)N[C@@H](Cc1ccccc1)C(=O)N[C@@H](Cc1c[nH]cn1)C(=O)N[C@@H](CC1CCCCC1)[C@@H](O)CP(=O)(OC)OC | 50 | inhibition (Pepsin A (Sus scrofa) [1]): 4%; inhibition (Cathepsin D (Bos taurus) [2]): 0%
10 | COP(=O)(C[C@H](O)[C@H](CC1CCCCC1)NC(=O)[C@H](Cc1c[nH]cn1)NC(=O)[C@H](Cc1ccccc1)NC(=O)CC(C)(C)C)OC | 47 | inhibition (Pepsin A (Sus scrofa) [1]): 3%; inhibition (Cathepsin D (Bos taurus) [2]): 6%

Now from value to compound, other results behind:

Row | IC50 (Renin) [nM] | SMILES | also measured
11 | 39 | COP(=O)(C[C@H](O)[C@H](CC1CCCCC1)NC(=O)[C@H](Cc1c[nH]cn1)NC(=O)[C@H](Cc1ccccc1)NC(=O)OC(C)(C)C)OC | –
12 | 4000 | COP(=O)(C[C@@H](O)[C@H](Cc1ccccc1)NC(=O)[C@H](Cc1c[nH]cn1)NC(=O)[C@H](Cc1ccccc1)NC(=O)OC(C)(C)C)OC | –
13 | 5100 | COP(=O)(C[C@H](O)[C@H](CC(C)C)NC(=O)[C@H](Cc1c[nH]cn1)NC(=O)[C@H](Cc1ccccc1)NC(=O)OC(C)(C)C)OC | –
14 | 90 | COP(=O)(C[C@@H](O)[C@H](CC1CCCCC1)NC(=O)[C@H](Cc1c[nH]cn1)NC(=O)[C@H](Cc1ccccc1)NC(=O)OC(C)(C)C)OC | –
15 | 15000 | COP(=O)(CC(O)[C@H](Cc1ccccc1)NC(=O)[C@H](C)NC(=O)C(Cc1ccccc1)NC(=O)OC(C)(C)C)OC (stereo partly specified) | –
16 | 1500 | COP(=O)(C[C@H](O)[C@H](Cc1ccccc1)NC(=O)[C@H](Cc1c[nH]cn1)NC(=O)[C@H](Cc1ccccc1)NC(=O)OC(C)(C)C)OC | –
